The full list was thinned out, with hits kept by preference.
INS promoter act: TRM-6 insulin promoter activation; TRM-6 cells, insulin promoter eGFP reporter, imaging; plate-scaled: unstimulated 0, stimulated control 100; activation, % at 2 µM; 0.81% of 130,000 active; AID 1296;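 active = activation at 2 µM above a set limit, confirmed on inspection of the cell images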;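 note: share of cells whose green reporter signal exceeds an intensity cutoff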
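Test system: human fetal islet-derived TRM-6 cells with tamoxifen-inducible insulin promoter–eGFP reporter; schedule: overnight tamoxifen, then two-day compound incubation at 37 °C; measured by: high-content imaging of fixed cells with Hoechst nuclear stain; evaluation: percent cells above green-intensity threshold, converted to percent activation versus plate controls; control set: stimulated and unstimulated wells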
Numbers without * were called inactive; [ ] = another dose, or the depositor's remark.

SMILES	INS promoter act
Fc1ccccc1CCNCc1cccc(Cl)c1Cl	0.0
Cc1ccccc1N1C(=O)CC(=O)N(c2ccccc2C)C1=O	-8.3
CCCCOc1nc2ccccc2c(=O)n1-c1ccccc1	3.3
C/C(=N\NC(=S)Nc1ccccc1)c1c(O)n(C)c(=O)n(C)c1=O	0.0
O=C(c1csc2c1CCCCC2)N1CCC2(CC1)OCCO2	0.0
O=C(Nc1ccc(Cl)cc1C(=O)c1ccccc1Cl)c1ccco1	230.0*
O=C(COc1ccccc1)Nc1ccc(Cl)cc1C(=O)c1ccccc1	116.7
COc1ccc(N2C(=O)/C(=C/C=C/c3ccccc3[N+](=O)[O-])C(=O)NC2=S)cc1	0.0
CCOC(=O)c1cc(CC)sc1/N=C/C1C(=O)NC(=S)NC1=O	295.0*
Cc1ccc(C(=O)Nc2ccc(Cl)cc2C(=O)c2ccccc2)cc1	113.3
OC12ONC(c3ccccn3)C1N1CCC2CC1 (stereo not drawn)	107.7
CCN1/C(=C\C=C\C2=[N+](CC)c3ccccc3C2(C)C)C(C)(C)c2ccccc21	257.1*[toxic and fluoresces]
CN1CCC2(CC1)NC(=O)C1=C(CN(C)CC1)N2	-30.0
N=C1c2ccccc2CN1c1ncccn1	0.0
O=c1c2ccccc2nc(SCC2CCCCO2)n1-c1ccccc1 (stereo not drawn)	366.7*
O=c1[nH]c(=O)n(-c2ccccc2Cl)c(O)c1C=NCCN1CCCCC1	0.0
CC(C)OP(=O)(OC(C)C)C(O)c1cccnc1 (stereo not drawn)	0.0
CC(C)(C)c1ccc(O)c(CN2CCN(c3ccccc3)CC2)c1	-82.3
CN1CCN(c2ncnc3nc[nH]c23)CC1	0.0
COc1ccc(N=C2SCCCN2C)cc1	512.5*
COc1ccc(C(=O)C2(C)N(O)C(C)C(c3cccs3)=[N+]2[O-])cc1 (stereo not drawn)	-7.7
COc1ccccc1Cn1c(SCC(=O)C(C)(C)C)nc2cc(C(=O)N3CCC4(CC3)OCCO4)ccc2c1=O	0.0
O=c1c2ccccc2nc(-c2ccco2)n1-c1cccnc1	-2.9
N#Cc1ccc(OCC(=O)N2CCN(Cc3ccc4c(c3)OCO4)CC2)cc1	0.0
COc1ccc(OC)c(C2=NOC(C(=O)N3CCC4(CC3)OCCO4)C2)c1 (stereo not drawn)	3.7
Brc1ccc(C2N3CCCN23)cc1 (stereo not drawn)	508.3*
COC(=O)c1c(C)[nH]c(C(=O)C(Cc2ccccc2)N(C)C)c1C (stereo not drawn)	0.0
Nc1ccc(C2(c3ccc(N)cc3)CCCCC2)cc1	-6.7
CSc1ncc(Cl)c(C(=O)O)n1	9.7
Clc1cccc(Cl)c1CN1CCN(c2ccccc2)CC1	8.6

Compound activity from PubChem.
